Laboratory results as given in ChEMBL document CHEMBL3580554, “Design, synthesis, and anticonvulsant activity of new hybrid compounds derived from 2-(2,5-dioxopyrrolidin-1-yl)propanamides and 2-(2,5-dioxopyrrolidin-1-yl)butanamides” (J Med Chem, 2015).

What was measured:
[1] = tested on: Mus musculus; assay: Anticonvulsant activity in Swiss mouse assessed as protection against seizures at 300 mg/kg, ip dosed 2 hrs before pentylenetetrazole challenge by subcutaneous pentylenetetrazole seizure test; type: functional
Summary of the method: (§1)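 Mice were dosed i.p. at a fixed 300 or 100 mg/kg (6 Hz: 100 mg/kg only). Protection was then scored against MES, sc PTZ or 6 Hz seizures at pretreatment times of 0.25, 0.5, 1 and 2 h. Groups were four mice, scored as number protected / number tested. This also gives the time course and time of peak effect.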

[2] = organism: Rattus norvegicus; assay: Inhibition of [3H]BTX binding to sodium channel site 2 in rat cerebral cortex synaptosomes at 100 uM incubated for 60 mins by scintillation counting based radioligand displacement assay; type: subcellular
Summary of the method: (§2)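 Synaptoneurosomal preparations from rat cerebral cortex were used. The read-out was inhibition of specific [3H]BTX binding to the voltage-sensitive sodium channel (site 2), expressed as % inhibition of control specific binding. Compounds were tested at 1, 10, 100 and 500 μM. Inhibition above 50% was taken as significant.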

[3] = tested on: Mus musculus; assay: Anticonvulsant activity in Swiss mouse assessed as protection against seizures at 300 mg/kg, ip dosed 0.5 hrs before initiation of maximal electroconvulsions by maximal electroshock test; type: functional; summary of the method: as §1
[4] = tested on: Mus musculus; assay: Anticonvulsant activity in Swiss mouse assessed as protection against seizures at 100 mg/kg, ip dosed 2 hrs before initiation of maximal electroconvulsions by maximal electroshock test; type: functional; summary of the method: as §1
[5] = tested on: Mus musculus; assay: Anticonvulsant activity in Swiss mouse assessed as protection against seizures at 100 mg/kg, ip dosed 0.25 hrs before pentylenetetrazole challenge by subcutaneous pentylenetetrazole seizure test; type: functional; summary of the method: as §1
[6] = tested on: Mus musculus; assay: Anticonvulsant activity in ip dosed Swiss mouse assessed as protection against seizures measured at 1 hr of time to peak effect by maximal electroshock test; type: functional
[7] = organism: Rattus norvegicus; assay: Inhibition of [3H]BTX binding to sodium channel site 2 in rat cerebral cortex synaptosomes at 1 uM incubated for 60 mins by scintillation counting based radioligand displacement assay; type: subcellular; summary of the method: as §2
[8] = tested on: Mus musculus; assay: Anticonvulsant activity in Swiss mouse assessed as protection against seizures at 300 mg/kg, ip dosed 1 hr before initiation of maximal electroconvulsions by maximal electroshock test; type: functional; summary of the method: as §1
[9] = tested on: Mus musculus; assay: Protective index, ratio of neurotoxic TD50 in Swiss mouse by Chimney test to anticonvulsant ED50 in Swiss mouse measured at 0.5 hrs of time to peak effect by subcutaneous pentylenetetrazole seizure test; type: functional
Summary of the method: (§3)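 Protective index was calculated as TD50 (chimney test, mouse, i.p.) divided by ED50 from the matching MES, sc PTZ or 6 Hz test, both taken at the time of peak effect.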

[10] = tested on: Mus musculus; assay: Anticonvulsant activity in Swiss mouse model of 6 Hz psychomotor seizure mode assessed as protection against seizures at 100 mg/kg, ip dosed 0.5 hrs before 6 Hz electrical stimulation by 6 Hz test; type: functional; summary of the method: as §1
[11] = tested on: Mus musculus; assay: Anticonvulsant activity in Swiss mouse assessed as protection against seizures at 300 mg/kg, ip dosed 0.25 hrs before initiation of maximal electroconvulsions by maximal electroshock test; type: functional; summary of the method: as §1
[12] = tested on: Mus musculus; assay: Anticonvulsant activity in Swiss mouse assessed as protection against seizures at 300 mg/kg, ip dosed 0.25 hrs before pentylenetetrazole challenge by subcutaneous pentylenetetrazole seizure test; type: functional; summary of the method: as §1
[13] = tested on: Mus musculus; assay: Anticonvulsant activity in Swiss mouse assessed as protection against seizures at 100 mg/kg, ip dosed 0.5 hrs before pentylenetetrazole challenge by subcutaneous pentylenetetrazole seizure test; type: functional; summary of the method: as §1
[14] = organism: Mus musculus; assay: Protective index, ratio of neurotoxic TD50 in Swiss mouse by Chimney test to anticonvulsant ED50 in Swiss mouse measured at 1 hr of time to peak effect by maximal electroshock test; summary of the method: as §3
[15] = tested on: Liver microsome; assay: Drug metabolism in human liver microsomes assessed as metabolite M2 formation at 50 uM in presence of NADPH regeneration system pre-incubated at 37 degC for 5 min and measured 2 hrs after post NADPH system addition by UPLC and LC-MS/MS method; type: ADME
Summary of the method: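 The compound was incubated 2 h with human liver microsomes. Metabolites were detected by full-scan chromatogram and identified by LC/MS from their [M+H]+ molecular masses.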

[16] = Toxicity against HEK293 cells assessed as reduction in cell viability after 48 hrs by EZ4U label based assay; details: human
Summary of the method: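 HEK-293 human embryonic kidney cells were incubated with compound for 48 h and viability was then measured. Doxorubicin served as standard.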

[17] = organism: Rattus norvegicus; assay: Inhibition of [125I]omega-conotoxin GVIA binding to N-type calcium channel in rat cerebral cortex synaptosomes at 100 uM incubated for 30 mins by scintillation counting based radioligand displacement assay; type: subcellular
[18] = tested on: Mus musculus; assay: Anticonvulsant activity in Swiss mouse assessed as protection against seizures at 100 mg/kg, ip dosed 2 hrs before pentylenetetrazole challenge by subcutaneous pentylenetetrazole seizure test; type: functional; summary of the method: as §1
[19] = Toxicity in ip dosed Swiss mouse assessed as induction of motor performance impairment measured within 60 seconds measured at 0.5 hrs of time to peak effect by Chimney test; type: organism-based; details: in vivo
Summary of the method: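 Neurotoxicity was measured i.p. in mice by the chimney test for motor impairment. It was given as the median neurotoxic dose (TD50, mg/kg) at the time of peak effect.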

`CC(C(=O)N1CCN(c2cccc(C(F)(F)F)c2)CC1)N1C(=O)CCC1=O` (racemic) gave an Activity [1] of 100%, an inhibition [2] of 37.4% and an Activity [3] of 100%. The Activity [4] was 0%, the Activity [5] was 50% and the ED50 [6] was 85.1 mg/kg. For the same molecule, the inhibition [7] was 3.5%, the Activity [8] was 100% and the “Ratio TD50/ED50” value [9] was greater than 25.04. The Activity [10] was 100%, the Activity [11] was 75% and the Activity [12] was 100%. For the same molecule, the Activity [13] was 100%, the “Ratio TD50/ED50” value [14] was 9.68 and the Drug metabolism [15] was “metabolite_detected”. It also gave an IC50 at 48 h [16] of 50.7 µM, an inhibition [17] of 13.9% and an Activity [18] of 75%. It also gave a TD50 at 0.5 h [19] greater than 1500 mg/kg.
